Data from ChEMBL document CHEMBL4024769, “Synthesis and Investigation of Photophysical and Biological Properties of Novel S-Containing Bacteriopurpurinimides” (J Med Chem, 2017).
Calls of active or inactive are those of the source. The rule behind the calls is not given here.

Tests used:
[1] = Drug distribution in mouse S37 cell cytoplasmic vesicles at 1 uM for 4 hrs by laser scanning confocal microscopic analysis; assay type: ADME
Procedure, shortened: (§1)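 Mouse sarcoma S37 cells exposed to 1 μM photosensitizer for 4 h, then imaged by laser scanning confocal microscopy with a 63×/1.46 oil objective. Excitation 543 nm at 10 μW; emission collected above 655 nm on an APD detector. Intracellular localization judged against transmitted-light images.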

[2] = Drug distribution in mouse S37 cell membrane at 1 uM for 4 hrs by laser scanning confocal microscopic analysis; assay type: ADME, cell-based; procedure, shortened: as §1
[3] = Drug uptake in liver tumor of F1 mouse implanted with mouse S37 cells assessed as normalized fluorescence at 2.5 mg/kg, iv measured up to 24 hrs post injection in presence of He-Ne laser radiation by local fluorescence spectroscopic analysis; assay type: ADME, organism-based; settings: in vivo
Procedure, shortened: (§2)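 Single iv dose of 2.5 mg/kg given to F1 mice bearing S37 sarcoma. Skin, muscle, liver, kidney, spleen and tumor taken from three animals each at 0.25, 0.5, 2, 4 and 24 h and read ex vivo by contact local fluorescence spectroscopy. He–Ne 632.8 nm excitation; 640–900 nm integral normalized to backscattered laser signal (FN).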

[4] = Phototoxicity against mouse S37 cells implanted in F1 mouse assessed as tumor growth inhibition at 2.5 mg/kg, iv preincubated for 30 mins with subsequent 150 J/cm2 irradiation measured on day 18 post irradiation relative to control; assay type: functional; settings: S37, light or radiation study, read-out: TGI
Procedure, shortened: (§3)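 S37 sarcoma mice treated on day 7 of tumor growth with compound iv; tumors 140–160 mm3 beforehand, droperidol 0.25 mg ip as anesthetic. LED irradiation at 800 ± 21 nm, 100 mW/cm2, 150 J/cm2, given 15 or 30 min after dosing. Controls got iv 0.9% NaCl. Volume = d1×d2×d3×0.52; TGI = […]×100%.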

[5] = Drug distribution in mouse S37 cell nuclear membrane at 1 uM for 4 hrs by laser scanning confocal microscopic analysis; assay type: ADME; procedure, shortened: as §1
[6] = Drug distribution in mouse S37 cell cytoplasm at 1 uM for 4 hrs by laser scanning confocal microscopic analysis; assay type: ADME; procedure, shortened: as §1
[7] = Dark toxicity against mouse S37 cells assessed as cell growth inhibition up to 15 uM after 24 hrs by MTT assay; assay type: cell-based; settings: s37, 24 h
Procedure, shortened: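 S37 mouse sarcoma cells in DMEM with 2 mM L-glutamine and 10% FBS, 37 °C, 5% CO2. Compound added 24 h after plating and kept without irradiation for 24 h in the dark. Survival scored visually and by MTT colorimetry.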

[8] = Phototoxicity against mouse S37 cells implanted in F1 mouse assessed as tumor growth inhibition at 2.5 mg/kg, iv preincubated for 30 mins with subsequent 150 J/cm2 irradiation measured on day 20 post irradiation relative to control; assay type: functional; settings: S37, light or radiation study, read-out: TGI; procedure, shortened: as §3
[9] = Phototoxicity against mouse S37 cells implanted in F1 mouse assessed as tumor growth inhibition at 2.5 mg/kg, iv preincubated for 30 mins with subsequent 150 J/cm2 irradiation measured on day 8 post irradiation relative to control; assay type: functional; settings: S37, light or radiation study, read-out: TGI; procedure, shortened: as §3
[10] = Drug uptake in skin tumor of F1 mouse implanted with mouse S37 cells assessed as normalized fluorescence at 2.5 mg/kg, iv measured up to 24 hrs in presence of He-Ne laser radiation by local fluorescence spectroscopic analysis; assay type: ADME, organism-based; settings: in vivo
Procedure, shortened: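 S37 sarcoma-bearing immunocompetent F1 mice (18−22 g) given PS 2.5 mg/kg iv. Animals sacrificed at 0.25, 0.5, 2, 4 and 24 h, with three animals per time point. Skin, tumor and organ samples were read ex vivo by contact local fluorescence spectroscopy under He−Ne 632.8 nm excitation. Integrated 640−900 nm emission was normalized to the backscattered laser signal to give FN.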

[11] = Drug uptake in kidney tumor of F1 mouse implanted with mouse S37 cells assessed as normalized fluorescence at 2.5 mg/kg, iv measured up to 24 hrs post injection in presence of He-Ne laser radiation by local fluorescence spectroscopic analysis; assay type: ADME, organism-based; settings: in vivo; procedure, shortened: as §2
[12] = Drug distribution in mouse S37 cell cytoplasmic vesicles at 1 uM for 4 hrs by microspectroscopy; assay type: ADME
[13] = Drug uptake in spleen tumor of F1 mouse implanted with mouse S37 cells assessed as normalized fluorescence at 2.5 mg/kg, iv measured up to 24 hrs post injection in presence of He-Ne laser radiation by local fluorescence spectroscopic analysis; assay type: ADME, organism-based; settings: in vivo; procedure, shortened: as §2
[14] = Drug uptake in tumor of F1 mouse implanted with mouse S37 cells at 2.5 mg/kg, iv measured after 24 hrs in presence of He-Ne laser radiation by local fluorescence spectroscopic analysis; assay type: ADME, organism-based, Neoplasm; settings: in vivo; procedure, shortened: as §2
[15] = Phototoxicity against mouse S37 cells implanted in F1 mouse assessed as tumor growth inhibition at 2.5 mg/kg, iv preincubated for 30 mins with subsequent 150 J/cm2 irradiation measured on day 15 post irradiation relative to control; assay type: functional; settings: S37, light or radiation study, read-out: TGI; procedure, shortened: as §3
[16] = Phototoxicity against mouse S37 cells implanted in F1 mouse assessed as tumor growth inhibition at 5 mg/kg, iv preincubated for 15 mins with subsequent 150 J/cm2 irradiation measured on day 18 post irradiation relative to control; assay type: functional; settings: S37, light or radiation study, read-out: TGI; procedure, shortened: as §3
[17] = Drug uptake in tumor of F1 mouse implanted with mouse S37 cells at 2.5 mg/kg, iv measured after 2 hrs in presence of He-Ne laser radiation by local fluorescence spectroscopic analysis; assay type: ADME, organism-based, Neoplasm; settings: in vivo; procedure, shortened: as §2
[18] = Phototoxicity against mouse S37 cells implanted in F1 mouse assessed as tumor growth inhibition at 2.5 mg/kg, iv preincubated for 15 mins with subsequent 150 J/cm2 irradiation measured on day 18 post irradiation relative to control; assay type: functional; settings: S37, light or radiation study, read-out: TGI; procedure, shortened: as §3
[19] = Phototoxicity against mouse S37 cells implanted in F1 mouse assessed as tumor growth inhibition at 2.5 mg/kg, iv preincubated for 30 mins with subsequent 150 J/cm2 irradiation measured on day 11 post irradiation relative to control; assay type: functional; settings: S37, light or radiation study, read-out: TGI; procedure, shortened: as §3
[20] = system: Mus musculus; experiment: Toxicity in F1 mouse implanted with mouse S37 cells at 2.5 mg/kg, iv preincubated for 15 to 30 mins with subsequent 150 J/cm2 irradiation measured up to 16 days post irradiation; assay type: organism-based; settings: in vivo, 384 h
Procedure, shortened: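 F1 mice bearing S37 sarcoma (140−160 mm3) were treated on day 7 of tumour growth with 2.5 or 5.0 mg/kg iv; controls received iv 0.9% NaCl. Animals were anaesthetised with droperidol 0.25 mg/animal ip. LED irradiation (800 ± 21 nm, 100 mW/cm2, 150 J/cm2) followed 15 or 30 min after dosing. Tumour volume was calculated as d1×d2×d3×0.52, with TGI computed versus controls. Tumour-free animals were followed for 90 d.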

[21] = system: Sarcoma M1; experiment: Phototoxicity against rat Sarcoma M1 cells implanted in rat assessed as tumor vasculature disruption at 2.5 mg/kg, ip administered as single dose on day 11 post inoculation followed by 300 J/cm2 irradiation after 2.5 to 3 hrs measured on day 2 post photodynamic therapy by CD31 dependent immunoimgaing; assay type: functional, organism-based

Structure (SMILES) | Drug uptake [1] | Drug uptake [2] | Drug uptake [3] | inhibition in vivo at 2.5 mg/kg [4] [%] | Drug uptake [5] | Drug uptake [6] | Activity [7] | inhibition in vivo at 2.5 mg/kg [8] [%] | inhibition in vivo at 2.5 mg/kg [9] [%] | Flu intensity [10] [RU] | Drug uptake [11] | Drug uptake [12] | Drug uptake [13] | Drug uptake [14] | inhibition in vivo at 2.5 mg/kg [15] [%] | Drug uptake [17] | inhibition in vivo at 2.5 mg/kg [19] [%] | Activity [20] | other results
CCCO/N=C(\C)c1c(C)c2cc3nc(c4c5[nH]c(cc6nc(cc1[nH]2)[C@H](C)[C@H]6CC)c(C)c5C(=O)N(OCCC)C4=O)[C@@H](CCC(=O)OC)[C@@H]3C | Active | Not Active | Active | 77.1 | Not Active | Not Active | Non-Toxic | 65.9 | 100 | 2 | Active | Active | Active | Not Active | 81.5 | Active | 88.6 | Non-Toxic | inhibition in vivo at 5 mg/kg [16]: 100%; inhibition in vivo at 2.5 mg/kg [18]: 100%
CCCO/N=C(\C)c1c(C)c2cc3nc(c4c5[nH]c(cc6nc(cc1[nH]2)[C@@H](C)[C@@H]6CC)c(C)c5C(=O)N(OCCC)C4=O)[C@H](CCC(=O)NCCSSCCNC(=O)CC[C@@H]1c2nc(cc4[nH]c(cc5nc(cc6[nH]c7c2C(=O)N(OCCC)C(=O)c7c6C)[C@H](CC)[C@H]5C)c(/C(C)=N/OCCC)c4C)[C@H]1C)[C@H]3C | Active | Not Active | Active | 88 | Not Active | Not Active | Non-Toxic | 75.5 | 100 | 2 | Active | Active | Active | Not Active | 93.9 | Active | 97.4 | Non-Toxic | Activity [21]: Active
